Assay results as given in ChEMBL document CHEMBL4364256, “Design, synthesis and biological evaluation of antimicrobial diarylimine and -amine compounds targeting the interaction between the bacterial NusB and NusE proteins” (Eur J Med Chem, 2019).
≈ marks a conversion by molar mass, not a printed value. Calls of active or inactive are those of the source.

How the values were obtained:
[1] = test system: Staphylococcus aureus; assay: Antimicrobial activity against CA-methicillin-resistant Staphylococcus aureus W47 ST30 incubated for 20 hrs by microdilution method; format: functional
Summary of the method: (§1)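 MIC determined by microdilution following Clinical & Laboratory Standards Institute (CLSI) guidelines, read in µg/mL, against a panel of hospital- and community-acquired MRSA strains.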

[2] = test system: Streptococcus agalactiae; assay: Antimicrobial activity against Streptococcus agalactiae ATCC 12386 incubated for 20 hrs by microdilution method; format: functional
Summary of the method: (§2)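 Broth microdilution MIC testing done following CLSI guidelines.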

[3] = test system: Acinetobacter baumannii; assay: Antimicrobial activity against Acinetobacter baumannii ATCC 19606 incubated for 20 hrs by microdilution method; format: functional; summary of the method: as §2
[4] = test system: Streptococcus pyogenes; assay: Antimicrobial activity against Streptococcus pyogenes ATCC 19615 incubated for 20 hrs by microdilution method; format: functional; summary of the method: as §2
[5] = test system: Staphylococcus aureus; assay: Antimicrobial activity against Staphylococcus aureus ATCC BAA44 incubated for 20 hrs by microdilution method; format: functional; summary of the method: as §1
[6] = test system: Staphylococcus aureus; assay: Antimicrobial activity against Staphylococcus aureus ST239 incubated for 20 hrs by microdilution method; format: functional; summary of the method: as §1
[7] = test system: Staphylococcus aureus; assay: Antimicrobial activity against Staphylococcus aureus ST22 11B086169 incubated for 20 hrs by microdilution method; format: functional; summary of the method: as §1
[8] = test system: Staphylococcus aureus; assay: Antimicrobial activity against Staphylococcus aureus HA W235 ST5 incubated for 20 hrs by microdilution method; format: functional; summary of the method: as §1
[9] = test system: Staphylococcus saprophyticus subsp. saprophyticus; assay: (§3) Antimicrobial activity against Staphylococcus saprophyticus ATCC 15305 incubated for 20 hrs by microdilution method; format: functional; summary of the method: as §2
[10] = test system: Streptococcus pneumoniae; assay: Antimicrobial activity against Streptococcus pneumoniae ATCC 49619 incubated for 20 hrs by microdilution method; format: functional; summary of the method: as §2
[11] = test system: Pseudomonas aeruginosa; assay: Antimicrobial activity against Pseudomonas aeruginosa ATCC 27853 incubated for 20 hrs by microdilution method; format: functional; summary of the method: as §2
[12] = test system: Enterococcus casseliflavus; assay: Antimicrobial activity against Enterococcus casseliflavus ATCC 25788 incubated for 20 hrs by microdilution method; format: functional; summary of the method: as §2
[13] = test system: Enterococcus faecium; assay: Antimicrobial activity against Enterococcus faecium ATCC 19433 incubated for 20 hrs by microdilution method; format: functional; summary of the method: as §2
[14] = test system: Staphylococcus aureus; assay: Antimicrobial activity against Staphylococcus aureus ATCC BAA43 incubated for 20 hrs by microdilution method; format: functional; summary of the method: as §1
[15] = test system: Staphylococcus epidermidis; assay: Antimicrobial activity against Staphylococcus epidermidis ATCC 12228 incubated for 20 hrs by microdilution method; format: functional; summary of the method: as §2
[16] = test system: Staphylococcus aureus; assay: Antimicrobial activity against CA-methicillin-resistant Staphylococcus aureus W4 ST338 incubated for 20 hrs by microdilution method; format: functional; summary of the method: as §1
[17] = test system: Staphylococcus aureus; assay: Antimicrobial activity against Staphylococcus aureus HA W231 ST45 incubated for 20 hrs by microdilution method; format: functional; summary of the method: as §1
[18] = Apparent permeability across apical to basolateral side in human Caco2 cells by LC-MS/MS analysis; format: ADME, cell-based; conditions: Caco-2
[19] = test system: Staphylococcus aureus; assay: Antimicrobial activity against CA-methicillin-resistant Staphylococcus aureus W48 ST217 incubated for 20 hrs by microdilution method; conditions: W48 ST217, 20 h
[20] = test system: Staphylococcus aureus; assay: Antimicrobial activity against CA-methicillin-resistant Staphylococcus aureus W46 ST59 incubated for 20 hrs by microdilution method; conditions: W46 ST59, 20 h
[21] = test system: Staphylococcus aureus; assay: Antimicrobial activity against Staphylococcus aureus USA300/ST8 incubated for 20 hrs by microdilution method; conditions: USA300 ST8, 20 h
[22] = test system: Staphylococcus aureus; assay: microbe, parasite or virus in culture; conditions: ATCC 29213, 20 h
[23] = as §3; format: functional, Staphylococcus saprophyticus subsp. saprophyticus; conditions: ATCC 15305, 20 h; summary of the method: as §2
[24] = Cytotoxicity against human HaCaT cells assessed as reduction in cell viability after 48 to 72 hrs by MTT assay; format: cell-based
[25] = test system: Bacillus subtilis; assay: Inhibition of N-terminal LgBiT-fused Bacillus subtilis NusB expressed in Escherichia coli BL21(DE3)pLysS interaction with C- terminal SmBiT-fused Bacillus subtilis NusE expressed in Escherichia coli BL21(DE3)pLysS at 100 uM preincubated for 10 mins followed by NusE addition and measured after 10 mins by nano-glo luciferase assay relative to control
Summary of the method: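 NusB and NusE were mixed 1:1 at 1 µM in PBS, with compound at 100 µM. The read-out was percent inhibition of the NusB-NusE interaction.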

[26] = test system: Staphylococcus aureus; assay: Bacteriostatic activity against Staphylococcus aureus ATCC 25923 at 1/4 to 1 times MIC preincubated for up to 24 hrs followed by replating on agar plate and measured after overnight incubation by time-kill assay; format: functional, organism-based
[27] = microbe, parasite or virus in culture; conditions: Enterobacter cloacae, ATCC 13047, 20 h
[28] = Therapeutic index, ratio of CC50 for human A549 cells to 1/2 times MIC for Staphylococcus aureus ATCC 25923; format: toxicity; conditions: read-out: TI
[29] = Therapeutic index, ratio of CC50 for human HaCaT cells to 1/2 times MIC for Staphylococcus aureus ATCC 25923; format: toxicity; conditions: read-out: TI
[30] = Cytotoxicity against human A549 cells assessed as reduction in cell viability after 48 to 72 hrs by MTT assay; format: cell-based
[31] = test system: Staphylococcus aureus; assay: Antimicrobial activity against CA-methicillin-resistant Staphylococcus aureus W45 ST59 incubated for 20 hrs by microdilution method; conditions: W45 ST59, 20 h
[32] = test system: Staphylococcus aureus; assay: Bactericidal activity against Staphylococcus aureus ATCC 25923 at 4 times MIC preincubated for up to 24 hrs followed by replating on agar plate and measured after overnight incubation by time-kill; format: functional, organism-based
[33] = test system: Erythrocyte; assay: Hemolytic activity against human erythrocytes at 0.1 to 10 ug/ml incubated for 45 mins; format: ADME, cell-based; conditions: 0.75 h
Summary of the method: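 Hemolysis was tested on human blood cells with compound at 0.1, 1 and 10 µg/mL, judged against a nonhemolytic cut-off value.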

[34] = test system: Staphylococcus aureus; assay: microbe, parasite or virus in culture; conditions: ATCC 25923, 20 h
[35] = test system: Bacteria; assay: Binding affinity to bacterial NusB assessed as change in chiral structure at 2 ug/ml by circular dichroism spectroscopic analysis
Summary of the method: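 Circular dichroism spectra were recorded on NusB at 2.0 µg/mL in neutral phosphate buffer, alone and after mixing with compound at a 1:1 ratio. Binding was read as a change in the spectrum.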

[36] = ATCC 19606 = CIP 70.34 = JCM 6841, 20 h

Row | Compound | MIC ([1]; W47 ST30, 20 h) [µg/mL] | MIC ([2]; ATCC 12386, 20 h) [µg/mL] | MIC [3, 36] [µg/mL] | MIC [19] [µg/mL] | MIC ([4]; ATCC 19615, 20 h) [µg/mL] | MIC [20] [µg/mL] | MIC ([5]; ATCC BAA44, 20 h) [µg/mL] | MIC ([6]; CN79, 20 h) [µg/mL] | MIC ([7]; ST22 11B086169, 20 h) [µg/mL] | MIC ([8]; HA W235 ST5, 20 h) [µg/mL] | MIC [21] [µg/mL] | MIC [22] [µg/mL] | MIC [23] [µg/mL] | CC50 [24] [µM] | inhibition [25] [%] | MIC ([10]; ATCC 49619, 20 h) [µg/mL] | MIC [27] [µg/mL] | selectivity ratio [28] | MIC ([11]; ATCC 27853, 20 h) [µg/mL] | MIC ([12]; ATCC 25788, 20 h) [µg/mL] | also measured
1 | GENTAMICIN | – | – | – | – | – | – | – | – | – | – | – | – | – | – | – | – | – | – | – | – | MIC [1]: 0.25 µg/mL; MIC [2]: 32 µg/mL; MIC ([3]; ATCC 19606 = CIP 70.34 = JCM 6841): 32 µg/mL; MIC [4]: 8 µg/mL; MIC [5]: > 256 µg/mL; MIC ([6]; CN79): > 256 µg/mL; MIC [7]: 0.25 µg/mL; MIC [8]: > 256 µg/mL; MIC [9]: 0.0625 µg/mL; MIC [10]: 32 µg/mL; MIC [11]: 2 µg/mL; MIC [12]: 4 µg/mL; MIC [13]: 16 µg/mL; MIC [14]: > 256 µg/mL; MIC [15]: 0.125 µg/mL; MIC [16]: 0.25 µg/mL; MIC [17]: 16 µg/mL
2 | O=[N+]([O-])c1ccc(O)c(CNc2ccccc2Cl)c1 | 4 (≈ 14.4 µM) | 32 (≈ 115 µM) | 128 (≈ 459 µM) | 4 (≈ 14.4 µM) | 16 (≈ 57.4 µM) | 4 (≈ 14.4 µM) | 8 (≈ 28.7 µM) | 8 (≈ 28.7 µM) | 4 (≈ 14.4 µM) | 4 (≈ 14.4 µM) | 4 (≈ 14.4 µM) | 2 (≈ 7.18 µM) | 8 (≈ 28.7 µM) | 20.1 | 31 | 8 (≈ 28.7 µM) | 256 (≈ 919 µM) | 6 | > 256 | 32 (≈ 115 µM) | Papp A→B [18]: 16.1 ×10⁻⁶ cm/s; Activity [26]: Active; MIC ([13]; ATCC 19433, 20 h): 32 µg/mL (≈ 115 µM); MIC ([14]; ATCC BAA43, 20 h): 2 µg/mL (≈ 7.18 µM); selectivity ratio [29]: 6; MIC ([15]; ATCC 12228, 20 h): 8 µg/mL (≈ 28.7 µM); CC50 [30]: 22.5 µM; MIC [31]: 8 µg/mL (≈ 28.7 µM); Activity [32]: Active; MIC ([16]; W4 ST338, 20 h): 4 µg/mL (≈ 14.4 µM); Activity [33]: Non-Toxic; MIC ([17]; HA W231 ST45, 20 h): 4 µg/mL (≈ 14.4 µM); MIC [34]: 2 µg/mL (≈ 7.18 µM)
3 | CC(C)(C)c1ccccc1NCc1cc([N+](=O)[O-])ccc1O | 2 (≈ 6.66 µM) | 8 (≈ 26.6 µM) | > 256 | 2 (≈ 6.66 µM) | 8 (≈ 26.6 µM) | 2 (≈ 6.66 µM) | 2 (≈ 6.66 µM) | 2 (≈ 6.66 µM) | 2 (≈ 6.66 µM) | 2 (≈ 6.66 µM) | 2 (≈ 6.66 µM) | 4 (≈ 13.3 µM) | 2 (≈ 6.66 µM) | 15.1 | 72.2 | 2 to 8 (≈ 6.66 to 26.6 µM) | > 256 | 8 | > 256 | 16 (≈ 53.3 µM) | MIC ([13]; ATCC 19433, 20 h): 8 µg/mL (≈ 26.6 µM); MIC ([14]; ATCC BAA43, 20 h): 2 µg/mL (≈ 6.66 µM); selectivity ratio [29]: 9; MIC ([15]; ATCC 12228, 20 h): 1 µg/mL (≈ 3.33 µM); CC50 [30]: 13.4 µM; MIC [31]: 2 µg/mL (≈ 6.66 µM); MIC ([16]; W4 ST338, 20 h): 2 µg/mL (≈ 6.66 µM); MIC ([17]; HA W231 ST45, 20 h): 2 µg/mL (≈ 6.66 µM); Activity [35]: Active; MIC [34]: 1 µg/mL (≈ 3.33 µM)
